Source: ChEMBL document CHEMBL2424622, “Development of amino-pyrimidine inhibitors of c-Jun N-terminal kinase (JNK): kinase profiling guided optimization of a 1,2,3-benzotriazole lead” (Bioorg Med Chem Lett, 2013)

What was measured:
[1] = biological target: T1, Dual specificity mitogen-activated protein kinase kinase 3 (Homo sapiens) (UniProt P46734); experiment: Competitive binding affinity to MEK3 (unknown origin) at 10 uM in presence of ATP relative to control
T1 sequence (whole entry): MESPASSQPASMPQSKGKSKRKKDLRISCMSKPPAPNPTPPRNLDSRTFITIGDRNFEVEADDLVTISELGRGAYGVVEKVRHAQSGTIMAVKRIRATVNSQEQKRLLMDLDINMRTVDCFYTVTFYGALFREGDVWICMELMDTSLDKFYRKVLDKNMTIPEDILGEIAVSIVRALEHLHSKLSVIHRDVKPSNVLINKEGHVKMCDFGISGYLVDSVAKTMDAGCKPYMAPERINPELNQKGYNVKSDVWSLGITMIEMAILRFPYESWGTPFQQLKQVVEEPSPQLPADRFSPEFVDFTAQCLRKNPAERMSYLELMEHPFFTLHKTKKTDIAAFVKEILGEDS

[2] = biological target: Glycogen synthase kinase-3 alpha (Homo sapiens, UniProt P49840); experiment: Competitive binding affinity to GSK3alpha (unknown origin) at 10 uM in presence of ATP relative to control
Chain of Glycogen synthase kinase-3 alpha (P49840 2-483 limits assumed): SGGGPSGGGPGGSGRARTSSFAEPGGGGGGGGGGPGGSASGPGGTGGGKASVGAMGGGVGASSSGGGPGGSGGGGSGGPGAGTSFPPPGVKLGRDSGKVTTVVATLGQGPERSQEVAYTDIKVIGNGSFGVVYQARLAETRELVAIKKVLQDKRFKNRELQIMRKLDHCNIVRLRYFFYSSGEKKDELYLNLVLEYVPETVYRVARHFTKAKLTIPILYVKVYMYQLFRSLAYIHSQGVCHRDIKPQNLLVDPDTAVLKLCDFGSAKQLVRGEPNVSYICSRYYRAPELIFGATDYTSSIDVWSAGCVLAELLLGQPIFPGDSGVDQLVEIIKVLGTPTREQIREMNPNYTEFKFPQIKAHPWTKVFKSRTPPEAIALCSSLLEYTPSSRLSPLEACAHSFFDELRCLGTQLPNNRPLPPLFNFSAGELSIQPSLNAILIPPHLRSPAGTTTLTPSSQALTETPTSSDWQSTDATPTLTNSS
Method in brief: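 In vitro ATP-site competition binding format, run as one member of a diverse 128-kinase profiling panel. Each compound was tested at a single concentration across the whole panel.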

[3] = biological target: T2, Testis-specific serine/threonine-protein kinase 1 (Homo sapiens) (UniProt Q9BXA7); experiment: Competitive binding affinity to TSSK1 (unknown origin) at 10 uM in presence of ATP relative to control
T2 sequence (whole entry): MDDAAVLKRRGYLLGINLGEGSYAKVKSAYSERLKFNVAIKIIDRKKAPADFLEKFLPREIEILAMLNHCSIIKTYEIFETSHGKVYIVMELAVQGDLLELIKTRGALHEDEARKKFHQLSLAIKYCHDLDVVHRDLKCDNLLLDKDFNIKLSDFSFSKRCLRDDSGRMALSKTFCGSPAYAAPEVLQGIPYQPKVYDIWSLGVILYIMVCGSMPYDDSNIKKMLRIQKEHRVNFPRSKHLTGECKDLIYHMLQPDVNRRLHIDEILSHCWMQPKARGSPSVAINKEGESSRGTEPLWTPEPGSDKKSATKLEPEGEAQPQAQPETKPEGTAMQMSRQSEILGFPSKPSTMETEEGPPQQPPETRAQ

[4] = biological target: Fibroblast growth factor receptor 4 (Homo sapiens) (UniProt P22455); experiment: Competitive binding affinity to FGFR4 (unknown origin) at 10 uM in presence of ATP relative to control
Chain of Fibroblast growth factor receptor 4 (Homo sapiens) (P22455 22-802 limits assumed): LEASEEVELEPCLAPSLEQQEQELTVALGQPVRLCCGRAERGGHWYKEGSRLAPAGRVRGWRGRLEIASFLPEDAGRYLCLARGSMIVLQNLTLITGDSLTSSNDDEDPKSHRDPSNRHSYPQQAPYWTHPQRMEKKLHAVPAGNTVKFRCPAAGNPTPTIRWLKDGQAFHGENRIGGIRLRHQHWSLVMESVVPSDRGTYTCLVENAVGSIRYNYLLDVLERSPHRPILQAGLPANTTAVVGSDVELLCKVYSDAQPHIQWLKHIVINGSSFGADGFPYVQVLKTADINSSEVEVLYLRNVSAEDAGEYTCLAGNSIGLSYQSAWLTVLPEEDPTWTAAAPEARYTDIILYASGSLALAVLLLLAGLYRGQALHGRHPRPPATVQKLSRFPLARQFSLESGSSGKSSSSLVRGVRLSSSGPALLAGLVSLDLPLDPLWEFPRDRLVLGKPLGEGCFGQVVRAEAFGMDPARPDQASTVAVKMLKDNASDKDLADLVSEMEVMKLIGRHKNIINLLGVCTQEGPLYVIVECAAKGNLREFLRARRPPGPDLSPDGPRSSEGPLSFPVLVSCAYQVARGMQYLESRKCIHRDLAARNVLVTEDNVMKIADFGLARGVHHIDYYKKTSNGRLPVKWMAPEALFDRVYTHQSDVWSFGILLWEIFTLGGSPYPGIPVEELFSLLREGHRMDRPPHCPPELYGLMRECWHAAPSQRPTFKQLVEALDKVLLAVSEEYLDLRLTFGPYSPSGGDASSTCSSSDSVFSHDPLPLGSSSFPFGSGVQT
Method in brief: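 In vitro ATP-site competition binding assay, part of profiling against a diverse panel of 128 kinases. Each compound was tested at a single concentration of 10 µM. Kinome selectivity was summarized as S15 selectivity scores.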

[5] = biological target: T3, Serine/threonine-protein kinase LATS2 (Homo sapiens) (UniProt Q9NRM7); experiment: Competitive binding affinity to LATS2 (unknown origin) at 10 uM in presence of ATP relative to control
T3 sequence (whole entry): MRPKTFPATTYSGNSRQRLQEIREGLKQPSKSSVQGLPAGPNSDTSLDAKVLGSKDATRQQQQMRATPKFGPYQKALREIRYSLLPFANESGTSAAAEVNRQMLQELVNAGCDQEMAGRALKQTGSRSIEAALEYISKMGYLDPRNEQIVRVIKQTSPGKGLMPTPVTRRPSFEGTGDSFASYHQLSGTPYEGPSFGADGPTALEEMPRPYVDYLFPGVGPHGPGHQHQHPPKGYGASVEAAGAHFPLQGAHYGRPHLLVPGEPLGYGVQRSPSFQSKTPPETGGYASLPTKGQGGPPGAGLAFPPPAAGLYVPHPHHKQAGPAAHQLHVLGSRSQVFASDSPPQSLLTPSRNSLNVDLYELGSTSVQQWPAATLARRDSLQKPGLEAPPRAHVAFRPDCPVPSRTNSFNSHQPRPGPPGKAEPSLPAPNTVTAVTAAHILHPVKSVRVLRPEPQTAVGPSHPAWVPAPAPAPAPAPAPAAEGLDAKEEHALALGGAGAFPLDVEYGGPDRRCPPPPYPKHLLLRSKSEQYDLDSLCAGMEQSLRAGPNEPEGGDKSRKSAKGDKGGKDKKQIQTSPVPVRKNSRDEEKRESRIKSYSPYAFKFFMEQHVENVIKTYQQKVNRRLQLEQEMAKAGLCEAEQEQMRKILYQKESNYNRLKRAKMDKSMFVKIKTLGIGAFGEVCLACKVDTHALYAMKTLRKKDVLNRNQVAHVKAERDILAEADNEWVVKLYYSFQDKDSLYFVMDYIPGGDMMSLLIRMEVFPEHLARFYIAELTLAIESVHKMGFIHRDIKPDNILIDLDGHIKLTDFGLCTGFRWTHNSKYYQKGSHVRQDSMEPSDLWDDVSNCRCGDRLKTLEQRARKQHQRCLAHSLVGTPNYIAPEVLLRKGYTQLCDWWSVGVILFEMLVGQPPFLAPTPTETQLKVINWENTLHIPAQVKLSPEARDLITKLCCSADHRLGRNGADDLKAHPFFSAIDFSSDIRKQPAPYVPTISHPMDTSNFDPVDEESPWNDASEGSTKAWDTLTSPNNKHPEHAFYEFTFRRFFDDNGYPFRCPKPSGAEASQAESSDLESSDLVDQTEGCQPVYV

[6] = biological target: Cyclin-dependent kinase 19 (Homo sapiens) (UniProt Q9BWU1); experiment: Competitive binding affinity to CDK19 (unknown origin) at 10 uM in presence of ATP relative to control
Chain of Cyclin-dependent kinase 19 (Homo sapiens) (Q9BWU1 whole entry, looked up): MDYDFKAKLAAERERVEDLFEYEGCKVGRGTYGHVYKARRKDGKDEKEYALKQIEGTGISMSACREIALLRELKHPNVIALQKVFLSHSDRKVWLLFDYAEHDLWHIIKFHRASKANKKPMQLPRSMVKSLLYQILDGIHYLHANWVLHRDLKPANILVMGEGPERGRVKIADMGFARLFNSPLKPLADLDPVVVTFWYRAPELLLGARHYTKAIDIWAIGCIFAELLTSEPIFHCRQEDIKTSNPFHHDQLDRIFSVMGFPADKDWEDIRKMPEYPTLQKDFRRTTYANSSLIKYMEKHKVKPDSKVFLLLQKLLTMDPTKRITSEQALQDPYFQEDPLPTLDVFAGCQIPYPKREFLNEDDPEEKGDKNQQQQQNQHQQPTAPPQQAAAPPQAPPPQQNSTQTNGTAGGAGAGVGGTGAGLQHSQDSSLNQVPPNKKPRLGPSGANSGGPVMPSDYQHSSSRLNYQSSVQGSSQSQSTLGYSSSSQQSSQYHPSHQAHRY

[7] = biological target: Cyclin-dependent kinase 2/cyclin E1 (Homo sapiens, UniProt P24941); experiment: Inhibition of human recombinant CDK2/GST-tagged cyclin E expressed in baculovirus infected insect cells assessed as inhibition of 6XHis-tagged retinoblastoma protein (386 to 928) phosphorylation after 30 mins by scintillation counting analysis in presence of [gamma-33P]-ATP
Method in brief: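 CDK2 activity was measured as phosphorylation of a 6-histidine-tagged truncated retinoblastoma protein (amino acids 386–928) using [γ-33P]ATP.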

O[C@H]1CC[C@H](Nc2nccc(-n3nnc4ccccc43)n2)CC1
inhibition [1]: 97%
inhibition [2]: 100%
inhibition [3]: < 50%
inhibition [4]: < 50%
inhibition [5]: < 50%
inhibition [6]: 82%
IC50 [7]: 430 nM

N[C@H]1CC[C@H](Nc2nccc(-n3nnc4ccccc43)n2)CC1
IC50 [7]: 360 nM

O=C([C@H]1CC[C@H](Nc2nccc(-n3nnc4ccccc43)n2)CC1)N1CCOCC1
IC50 [7]: 2000 nM

CS(=O)(=O)CCCOc1cccc2c1ccn2-c1ccnc(N[C@H]2CC[C@H](C(=O)N3CCC(O)CC3)CC2)n1
inhibition [2]: > 85%

O[C@H]1CC[C@H](Nc2nccc(-n3ncc4ccccc43)n2)CC1
inhibition [1]: 95%
inhibition [2]: 99%
inhibition [3]: < 50%
inhibition [4]: < 50%
inhibition [5]: < 50%
inhibition [6]: < 50%

O[C@H]1CC[C@H](Nc2nccc(-c3n[nH]c4ccccc34)n2)CC1
inhibition [2]: 97%
inhibition [4]: < 50%

O[C@H]1CC[C@H](Nc2nccc(-n3ccc4ccccc43)n2)CC1
inhibition [1]: 93%
inhibition [2]: 91%
inhibition [3]: < 50%
inhibition [4]: < 50%
inhibition [5]: < 50%
inhibition [6]: 70%
